{
  "source": "paper PMC2820722",
  "about": "(Journal of the American Chemical Society, 2010)",
  "key": {"[1]": {"assay": "Light-driven conversion of caged probe to active probe", "format": "physicochemical", "details": "349 nm pulsed UV laser; caged fluorescein derivative as reference (Fig. S-6)", "summary_of_the_method": "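Uncaging by 349 nm diode-pumped Q-switched UV laser (5 ns pulses, 1 kHz, […] pulse energy) of the sample in a quartz cuvette. Dose was set by the number of pulses delivered and compared against an […] (CMNB)-fluorescein reference standard.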"}, "[2]": {"test_system": "proteasome Ch-L catalytic subunit in yeast cell lysate (defective T-L/Ca-L)", "assay": "Yeast cell lysate assay, double mutant strain", "format": "biochemical", "details": "MG132 5 μM, peptide 5 9.25 μM, Fig. 1A green"}, "[3]": {"test_system": "proteasome with defective Ch-L subunit in yeast cell lysate", "assay": "Yeast cell lysate assay, defective Ch-L subunit", "format": "biochemical", "details": "peptide 9.25 μM; ~1 mg protein/mL lysate; λex 600 nm, λem 700 nm; Fig. 1A brown", "summary_of_the_method": "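Yeast cells (catalytic Thr→Ala) were harvested in log phase into 50 mM Tris-HCl pH 7.4, 1 mM EDTA, 5 mM MgCl2, drop-frozen in liquid nitrogen, cryolysed by grinding mill, and cleared (14000 rpm, 20 min, 4 °C). Protein was set equal by Bradford. The sensor was added as half the assay volume from a 2× solution, and fluorescence change was followed on a plate reader.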"}, "[4]": {"test_system": "20S proteasome T-L active site", "format": "biochemical, Saccharomyces cerevisiae", "details": "30 μM peptide 5; 100 μM Boc-LRR-amc; purified 20S proteasome, Buffer A, 30 °C; λex 380 nm, λem 460 nm; Fig. 2B"}, "[5]": {"test_system": "20S proteasome Ca-L active site", "format": "biochemical, Saccharomyces cerevisiae", "details": "30 μM peptide 5; 100 μM Z-LLE-βna; purified 20S proteasome, Buffer A, 30 °C; λex 342 nm, λem 425 nm; Fig. 2B"}},
  "note": "Peptide text beside a SMILES is read from it. * marks the point of attachment. Cbz = O=C(OCc1ccccc1)*",
  "data": [
    {"molecule": "Ac-His-Trp-Ser-Leu-N(DMNB)-Lys(Fl)-amide [Peptide 10]", "values": [
      {"measurement": "Quantum yield for the photolytic conversion of 10 to 5", "setting": "[1]", "value": 0.08}
    ]},
    {"molecule": "CC(C)C[C@@H](C=O)NC(=O)[C@H](CC(C)C)NC(=O)[C@H](CC(C)C)NC(=O)OCc1ccccc1", "note": "[MG132] (Cbz-Leu-Leu-Leu-aldehyde)", "values": [
      {"measurement": "Effect of inhibitor on hydrolytic activity towards peptide 5 in lysate", "setting": "[2]", "value": "completely abolishes hydrolytic activity"}
    ]},
    {"molecule": "Ac-His-Trp-Ser-Leu-Lys(Fl)-amide [Peptide 5]", "values": [
      {"measurement": "Fluorescence change of the sensor in lysate with defective Ch-L subunit", "setting": "[3]", "value": "barely perceptible fluorescence change"},
      {"measurement": "Effect of Ch-L substrate on rate of T-L substrate processing", "setting": "[4]", "value": "reduces the rate"},
      {"measurement": "Effect of Ch-L substrate on rate of Ca-L substrate processing", "setting": "[5]", "value": "reduces the rate"}
    ]}
  ]
}
